Results published in ChEMBL document CHEMBL1770142, “Improvement of the synthesis and pharmacokinetic properties of chromenotriazolopyrimidine MDM2-p53 protein-protein inhibitors” (Bioorg Med Chem Lett, 2011).
In brackets after ≈: the same amount, converted by molar mass.

What was measured:
[1] = Solubility of the compound in phosphate buffer saline; assay type: physicochemical
[2] = Mean residence time in rat at 0.5 mg/kg, iv; assay type: ADME, organism-based; set-up: dose 0.5 mg/kg, route intravenous; conditions: in vivo
Outline: (§1)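 Rat PK: intravenous 0.5 mg/kg in 100% DMSO; oral 2.0 mg/kg in 0.5% methylcellulose/1% Tween 80/98.5% water. Plasma profiles give MRT, Vdss and CL from the iv arm and F from the oral arm.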

[3] = Volume of distribution at steady state in rat at 0.5 mg/kg, iv; assay type: ADME, organism-based; set-up: dose 0.5 mg/kg, route intravenous; conditions: in vivo, read-out: Vdss; outline: as §1
[4] = Oral bioavailability in rat at 2 mg/kg; assay type: ADME, organism-based; conditions: in vivo; outline: as §1
[5] = Mean residence time in rat at 2 mg/kg, iv; assay type: ADME, organism-based; set-up: dose 2 mg/kg, route intravenous; conditions: in vivo
Outline: (§2)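 Rats dosed intravenously at 2.0 mg/kg in DMSO, or orally at 5.0 mg/kg in 2% HPMC, 1% Tween 80, pH 2.2 with HCl. Plasma levels of parent and of the 4/5 conversion products were followed over time. iv parameters and oral bioavailability were taken from these profiles.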

[6] = Volume of distribution at steady state in rat at 2 mg/kg, iv; assay type: ADME, organism-based; set-up: dose 2 mg/kg, route intravenous; conditions: in vivo, read-out: Vdss; outline: as §2
[7] = Oral bioavailability in rat at 5 mg/kg, po; assay type: ADME, organism-based; conditions: in vivo; outline: as §2

| solubility [1] | MRT [2] | Vd [3] | bioavailability [4] | MRT [5] | Vd [6] | bioavailability [7] | SMILES |
| --- | --- | --- | --- | --- | --- | --- | --- |
| 132 µg/mL (≈ 222 µM) | 0.46 h | 2.6 L/kg | 14% |  |  |  | O=C(O)CN1C2=C([C@H](c3ccc(Br)cc3)n3ncnc31)[C@@H](c1ccc(Br)cc1)Oc1ccccc12 |
| < 1 µg/mL |  |  |  | 2.4 h | 9.9 L/kg | 23% | CN1C2=C([C@H](c3ccc(Br)cc3)n3ncnc31)[C@@H](c1ccc(Br)cc1)Oc1ccccc12 |
| 6.1 µg/mL (≈ 9.59 µM) | 4.1 h | 1.7 L/kg | 54% |  |  |  | O=C(O)CCCCN1C2=C([C@H](c3ccc(Br)cc3)n3ncnc31)[C@@H](c1ccc(Br)cc1)Oc1ccccc12 |
